We go through 26 molecules from ChEMBL document CHEMBL4219127, “Structural design, synthesis and substituent effect of hydrazone-N-acylhydrazones reveal potent immunomodulatory agents” (Bioorg Med Chem, 2018).

A short description of data set [1]: Cytotoxicity against BALB/c mouse J774 cells assessed as reduction in cell viability after 72 hrs by alamarBlue assay. Format: cell-based. In a few lines:
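J774 murine macrophages, 1×10^4 cells/well in DMEM + 10% FBS, pre-incubated 24 h at 37°C, 5% CO2; compounds 100–0.41 μM in triplicate for 72 h. AlamarBlue added for 4 h, absorbance at 570 and 600 nm; gentian violet positive control. CC50 from three independent experiments.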
(In general: Resazurin is reduced to fluorescent resorufin, in cell work by metabolically active cells.)

Another data set deals with J774. Description: Antiinflammatory activity in BALB/c mouse J774 cells assessed as inhibition of LPS/IFNgamma-induced nitric oxide production at 20 uM after 24 hrs by Griess method relative to control. Particulars: J774, 24 h. It is filed as functional. In a few lines:
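J774 macrophages, 2×10^5 cells/well in DMEM + 10% FBS, allowed to settle 2 h at 37°C, 5% CO2; stimulated with LPS (E. coli 0111:B4, 500 ng/mL) plus IFNγ (5 ng/mL) with compound present (primary screen at 20 μM). Nitrite measured by Griess in supernatants at 24 h; % inhibition against stimulated untreated control.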
For orientation: Griess reagent forms a coloured azo dye with nitrite.

The test system of data set [2] is Splenocyte. Description: Immunomodulatory activity in BALB/c mouse splenocytes assessed as inhibition of concanavalin A-induced lymphocyte proliferation by measuring [3H]-thymidine uptake after 48 to 72 hrs by scintillation counting analysis. It is filed as functional, cell-based. In a few lines:
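BALB/c splenocytes at 1×10^6 cells/well, in triplicate, stimulated with Con A (2 μg/mL) or anti-CD3/CD28 beads (1:1 bead:cell) with compound at 12–0.04 μM. After 48 h, 1 μCi 3H-thymidine added for a further 18 h; scintillation counting. Proliferation as % uptake versus untreated; dexamethasone control. IC50 from three independent experiments.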

Data set [3] deals with Splenocyte. In words: Antiinflammatory activity in BALB/c mouse splenocytes assessed as inhibition of concanavalin A-induced IL-4 level at 10 uM after 48 hrs by ELISA. Format: functional, cell-based. In a few lines: (§1)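 Splenocytes from BALB/c mice at 5×10^6 cells/well in DMEM, stimulated with Con A 5 µg/mL, with compound at 10, 5 and 2.5 µM. Cell-free supernatants collected at 48 h and stored at -80 °C. IL-2, IL-4, IL-10, IL-17 and IFNγ measured by sandwich ELISA. Dexamethasone control at 10 µM (1.0 µM for IL-2). Mean±S.E.M. from one of two experiments.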
Background: In an ELISA, binding on a coated surface is turned into a signal by an enzyme label.

Data set [4] deals with Splenocyte. Description: Antiinflammatory activity in BALB/c mouse splenocytes assessed as inhibition of concanavalin A-induced IL-10 level at 10 uM after 48 hrs by ELISA. Format: functional, cell-based. The procedure, abridged: as §1
The subject of data set [5] is Splenocyte. In words: Antiinflammatory activity in BALB/c mouse splenocytes assessed as inhibition of concanavalin A-induced IL-17A level at 10 uM after 48 hrs by ELISA. Format: functional, cell-based. The procedure, abridged: as §1
Data set [6] has as its system Splenocyte. In words: Antiinflammatory activity in BALB/c mouse splenocytes assessed as inhibition of concanavalin A-induced IL-2 level at 1 uM after 48 hrs by ELISA. Format: functional, cell-based. The procedure, abridged:
as §1

The subject of data set [7] is Splenocyte. Description: Antiinflammatory activity in BALB/c mouse splenocytes assessed as inhibition of concanavalin A-induced IFN-gamma level at 10 uM after 48 hrs by ELISA. It is filed as functional, cell-based. The procedure, abridged:
as §1

A further data set has as its system Mus musculus. Description: Antiinflammatory activity in carrageenan-induced BALB/c mouse peritonitis model assessed as reduction in number of neutrophils in peritoneal fluid at 80 mg/kg, ip pretreated for 1 hr followed by carrageenan challenge measured after 4 hrs by hematoxylin and eosin staining-based assay relative to control. Format: functional. In a few lines: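 Male BALB/c mice were dosed orally with compound (20 or 80 mg/kg) or vehicle; indomethacin 80 mg/kg was given ip. One hour later, carrageenan (250 µL of 1.0 mg/mL) was injected ip. Peritoneal lavage with 2 mL saline at 4 h. Total leukocytes counted in Neubauer chamber with Trypan blue; neutrophils by blinded 200-cell differential on H&E-stained cytospins.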

The structures appear in SMILES notation. Calls of active or inactive are those of the source. The rule behind the calls is not given here.

For `CC(/C=N/N(C)c1ccc([N+](=O)[O-])cc1)=N\NC(=O)c1ccc(N)cc1`, in data set [1], the CC50 at 72 h was found to be 51.7 µM. In the data set with J774, the inhibition at 20 µM is 3.6%. Besides, the IC50 in the data set with Splenocyte [2] was greater than 12 µM.

For `CC(/C=N/Nc1ccc([N+](=O)[O-])cc1)=N\NC(=O)c1ccccc1Nc1ccccc1`, in data set [1], the CC50 at 72 h is greater than 100 µM. Also, in the data set with J774, the inhibition at 20 µM stood at 14.1%.

Turning to `CC(/C=N/Nc1ccc([N+](=O)[O-])cc1)=N\NC(=O)c1ccc(Cl)cc1`, the CC50 at 72 h in data set [1] is 63.9 µM. For the same molecule, the inhibition at 20 µM in the data set on J774 came out at 23%. For the same molecule, in the data set on Splenocyte [2], the half-inhibitory concentration (IC50) turned out to be 4.2 µM.

As to `CN(C)c1ccc(C(=C2C=CC(=[N+](C)C)C=C2)c2ccc(N(C)C)cc2)cc1` [GENTIAN VIOLET], the CC50 at 72 h in data set [1] is 4.1 µM.

For the molecule `COc1ccc(C(=O)N/N=C(C)/C=N/Nc2ccc([N+](=O)[O-])cc2)cc1`, the CC50 at 72 h in data set [1] was greater than 100 µM. Also, the inhibition at 20 µM in the data set with J774 came to 7.5%. The IC50 in the data set on Splenocyte [2] is greater than 12 µM.

As for `C[C@@H]1C[C@H]2[C@@H]3CCC4=CC(=O)C=C[C@]4(C)[C@@]3(F)[C@@H](O)C[C@]2(C)[C@@]1(O)C(=O)CO` [DEXAMETHASONE], the inhibition result with Splenocyte [3], in the data set with Splenocyte [4], in the data set on Splenocyte [5], in the data set on Splenocyte [6] and in the data set with Splenocyte [7] was “Active” each time. In addition, in [1], the CC50 at 72 h was determined as 91.1 µM. Moreover, the inhibition at 20 µM with J774 worked out at 69.8%. The IC50 with Splenocyte [2] was found to be 0.001 µM.

As for `COc1cc(C(=O)N/N=C(C)/C=N/Nc2ccc([N+](=O)[O-])cc2)ccc1O`, in [1], the CC50 at 72 h is greater than 100 µM. For the same molecule, the inhibition at 20 µM in the data set with J774 worked out at 6.6%. Besides, the IC50 with Splenocyte [2] came out at 5.1 µM.

With `CC(/C=N/N(C)c1ccc([N+](=O)[O-])cc1)=N\NC(=O)c1ccccc1O`, in data set [1], the CC50 at 72 h was found to be 31.5 µM. Moreover, the inhibition at 20 µM with J774 was 41%. In addition, the concentration for half-maximal inhibition (IC50) in the data set with Splenocyte [2] worked out at 3.12 µM.

`CC(/C=N/Nc1ccc([N+](=O)[O-])cc1)=N\NC(=O)c1ccc([N+](=O)[O-])cc1`: the CC50 at 72 h in data set [1] was greater than 100 µM. Also, in the data set with J774, the inhibition at 20 µM stood at 39.1%. The IC50 in the data set on Splenocyte [2] amounted to 0.98 µM.

In the case of `CC(/C=N/Nc1ccc([N+](=O)[O-])cc1)=N\NC(=O)c1cccc(C)c1`, in data set [1], the CC50 at 72 h was greater than 100 µM. Moreover, the inhibition at 20 µM with J774 came to 9.3%. In addition, the IC50 in the data set with Splenocyte [2] is greater than 12 µM.

Take `CC(/C=N/N(C)c1ccc([N+](=O)[O-])cc1)=N\NC(=O)c1cc([N+](=O)[O-])cc([N+](=O)[O-])c1`: in [1], the CC50 at 72 h came out at 39 µM. For the same molecule, in the data set with J774, the inhibition at 20 µM came out at 51%. Further, in the data set on Splenocyte [2], the IC50 is 1.11 µM.

As to `CC(/C=N/Nc1ccc([N+](=O)[O-])cc1)=N\NC(=O)c1ccccc1Cl`, the CC50 at 72 h in data set [1] is greater than 100 µM. In addition, the inhibition at 20 µM in the data set with J774 came to 39.4%. For the same molecule, the IC50 in the data set with Splenocyte [2] was greater than 12 µM.

As to `CC(/C=N/Nc1ccc([N+](=O)[O-])cc1)=N\NC(=O)c1ccc(N(C)C)cc1`, the CC50 at 72 h in data set [1] is greater than 100 µM. The inhibition at 20 µM in the data set on J774 is 25.6%. Further, the IC50 in the data set on Splenocyte [2] is greater than 12 µM.

Take `CC(/C=N/Nc1ccc([N+](=O)[O-])cc1)=N\NC(=O)c1ccccc1`: in [1], the CC50 at 72 h is greater than 100 µM. Moreover, the inhibition at 20 µM in the data set with J774 was 31.4%. The IC50 in the data set with Splenocyte [2] is greater than 12 µM.

Consider `CC(/C=N/Nc1ccc([N+](=O)[O-])cc1)=N\NC(=O)c1ccc(C(C)(C)C)cc1`, for which, in data set [1], the CC50 at 72 h was greater than 100 µM. In the data set with J774, the inhibition at 20 µM is 4.8%. The IC50 in the data set on Splenocyte [2] was greater than 12 µM.

In the case of `CC(/C=N/Nc1ccc([N+](=O)[O-])cc1)=N\NC(=O)c1ccc(C(F)(F)F)cc1`, the CC50 at 72 h in data set [1] came to 78.7 µM. Further, in the data set on J774, the inhibition at 20 µM was 18.7%. In addition, the IC50 in the data set with Splenocyte [2] was greater than 12 µM.

With `CC(/C=N/Nc1ccc([N+](=O)[O-])cc1)=N\NC(=O)c1ccccc1Oc1ccccc1`, in [1], the CC50 at 72 h is greater than 100 µM. The inhibition at 20 µM with J774 was determined as 5.5%. Besides, in the data set with Splenocyte [2], the IC50 was greater than 12 µM.

Consider `CC(/C=N/Nc1ccc([N+](=O)[O-])cc1)=N\NC(=O)c1ccc(N)cc1`, for which, in [1], the CC50 at 72 h was 75 µM. Besides, the inhibition at 20 µM with J774 stood at 12.8%. Besides, the IC50 in the data set on Splenocyte [2] is greater than 12 µM.

As for `COc1ccc2c(c1)c(CC(=O)O)c(C)n2C(=O)c1ccc(Cl)cc1` [INDOMETHACIN], the inhibition in vivo at 80 mg/kg in the data set on Mus musculus is 35.9%.

On to `CC(/C=N/Nc1ccc([N+](=O)[O-])cc1)=N\NC(=O)c1ccccc1N`, for which the CC50 at 72 h in data set [1] worked out at 29.8 µM. Besides, in the data set with J774, the inhibition at 20 µM was found to be 39.3%. For the same molecule, the IC50 with Splenocyte [2] worked out at 4.9 µM.

Turning to `CC(/C=N/Nc1ccc([N+](=O)[O-])cc1)=N\NC(=O)c1ccc(O)cc1`, the CC50 at 72 h in data set [1] was found to be 51 µM. Moreover, the inhibition at 20 µM with J774 was 43.8%. Also, the IC50 with Splenocyte [2] came out at 1.51 µM.

Consider `CC(/C=N/Nc1ccc([N+](=O)[O-])cc1)=N\NC(=O)c1ccccc1C`, for which the CC50 at 72 h in [1] is greater than 100 µM. The inhibition at 20 µM with J774 came to 21.9%. In the data set on Splenocyte [2], the IC50 came to 6 µM.

As to `CC(/C=N/Nc1ccc([N+](=O)[O-])cc1)=N\NC(=O)c1ccccc1F`, the CC50 at 72 h in [1] was greater than 100 µM. The inhibition at 20 µM in the data set on J774 was determined as 5.3%. Also, the IC50 in the data set on Splenocyte [2] was greater than 12 µM.

Turning to `CC(/C=N/Nc1ccc([N+](=O)[O-])cc1)=N\NC(=O)c1ccc2c(c1)OCO2`, the CC50 at 72 h in data set [1] is greater than 100 µM. Besides, the inhibition at 20 µM in the data set with J774 stood at 23.2%. For the same molecule, the IC50 in the data set with Splenocyte [2] was greater than 12 µM.

With `CC(/C=N/Nc1ccc([N+](=O)[O-])cc1)=N\NC(=O)c1ccccc1O`, the CC50 at 72 h in data set [1] was 29.5 µM. In addition, the inhibition at 20 µM in the data set with J774 was determined as 59.7%. In addition, the IC50 in the data set with Splenocyte [2] turned out to be 1.64 µM.

As for `CC(/C=N/Nc1ccc([N+](=O)[O-])cc1)=N\NC(=O)c1ccccc1I`, the CC50 at 72 h in data set [1] is 40 µM. Besides, in the data set on J774, the inhibition at 20 µM stood at 56.8%. Further, in the data set on Splenocyte [2], the IC50 came out at 2.98 µM.

The term CC50 denotes the concentration that lowers cell viability or growth by half. As a reminder, the inhibition is the percentage by which the read-out fell short of the control. One may read the IC50 as the concentration at which inhibition is half-maximal. One may read the inhibition in vivo as the percentage by which the read-out fell short of the control.
